# Screening data: PubChem BioAssay, several laboratories
# Only a selection was taken, and hits are over-represented in it overall.
# S1P4 antag: S1P4 receptor antagonists, primary screen, cell-based. Sphingosine 1-phosphate receptor 4 (Homo sapiens), O95977. inhibition, % at 4.98 µM. actives 0.26% (n = 220,000). S1P4-expressing cells, antagonist mode, reporter read-out. AID 1510, 2009; in the data active = inhibition above about 29%;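 also: 0% = wells stimulated with agonist and 100% = vehicle wells without agonist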
# Target sequence (O95977 whole entry, looked up): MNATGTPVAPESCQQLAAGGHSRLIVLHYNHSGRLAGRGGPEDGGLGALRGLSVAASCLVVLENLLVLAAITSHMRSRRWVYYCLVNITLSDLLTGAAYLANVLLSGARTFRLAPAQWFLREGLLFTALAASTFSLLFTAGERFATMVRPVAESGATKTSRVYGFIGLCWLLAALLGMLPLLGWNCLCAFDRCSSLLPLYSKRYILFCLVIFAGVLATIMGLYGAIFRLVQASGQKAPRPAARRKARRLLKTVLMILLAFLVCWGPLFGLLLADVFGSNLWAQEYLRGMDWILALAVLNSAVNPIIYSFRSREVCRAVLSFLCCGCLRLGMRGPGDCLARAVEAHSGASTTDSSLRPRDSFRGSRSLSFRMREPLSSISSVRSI
# S1P4 agonist: S1P4 receptor agonists, primary screen, cell-based; Sphingosine 1-phosphate receptor 4 (Homo sapiens), O95977; S1P4-expressing cell line, agonist reporter assay; activation, % at 4.98 µM; actives 0.35% (n = 220,000); AID 1509, 2009; in the data active = activation above about 11%;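 also: 0% = DMSO vehicle and 100% = reference agonist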
# Mdm2 ligase inh: MDM2-luciferase reporter signal enhancers, primary screen, MDM2 E3 ligase inhibitor project, cell-based, luminescence, 1536-well. E3 ubiquitin-protein ligase Mdm2 (Homo sapiens), Q00987. cell-based MDM2 ubiquitination luciferase reporter, 2 h; 0 = plate control, 100 = twice control, blank-subtracted. signal enhancement, % at 5 µM. actives 0.11% (n = 210,000). AID 1230, 2008;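 active = signal enhancement of 30% or more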;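 also: luminescence tracks abundance of the self-degrading MDM2-luciferase fusion protein; higher signal means inhibition of MDM2 E3 ligase activity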
#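 system = mammalian cells stably expressing self-ubiquitinating, self-degrading MDM2 E3–luciferase fusion | quantity = 2000 cells per well seeded | incubation = 4 h cell settling then 2 h compound exposure, 37 °C | signal = SteadyLite luminescence, 15 min reagent step | benchmarks = plate control and blank wells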
# S1P3 antagonist: S1P3 receptor antagonists, primary screen, cell-based | Sphingosine 1-phosphate receptor 3 (Homo sapiens), Q99500 | CHO S1P3 NFAT-BLA reporter, FRET fluorescence, antagonist mode | inhibition, % at 4.98 µM | actives 0.27% (n = 170,000);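 active = inhibition above the plate cutoff, the mean inhibition of test wells on that plate plus 3 SD, cut at about 28% in these data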;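 also: cells challenged with S1P at its EC80 of 0.8 µM; blue over green emission ratio from cleaved BLA substrate after 4 h stimulation; 0% = S1P-stimulated wells and 100% = unstimulated DMSO-only wells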
# L major viab: Leishmania major promastigote growth inhibition, primary screen; Leishmania major promastigotes, resazurin fluorescence viability; inhibition, % at 10 µM; actives 9% (n = 200,000); in the data active = inhibition above about 50%;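 also: promastigotes grown with compound for 44 hours at 28 °C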
# * hit, by the source's call; x = no result shown.
SMILES,S1P4 antag,S1P4 agonist,Mdm2 ligase inh,S1P3 antagonist,L major viab
CCOC(=O)c1ccc(CSc2nnc(N)s2)cc1,-2.8,1.1,-10.3,-8.2,-2.1
O=[N+]([O-])c1ccc(OC/C=C2\Oc3ccc([N+](=O)[O-])cc3C2N2CCOCC2)cc1 (stereo unspecified),9.5,0.5,-9.8,x,47.9
CCCCn1nnc(NC(=O)c2ccc(-c3ccccc3[N+](=O)[O-])o2)n1,-7.2,-1.1,2.1,-5.7,16.7
CCOC(=O)C1CCCN(c2c(C(=O)c3ccccc3)cnc3ccccc23)C1 (stereo unspecified),-2.1,1.6,-25.7,7.3,50.7*
Cc1noc(C)c1S(=O)(=O)N1CCC(C(=O)N2CCN(c3ccccc3Cl)CC2)CC1,5.8,-4.3,-7.2,x,96.5*
CCc1ccc(C2CC(=O)N(c3cccc(F)c3)C3=C2C(=O)OC3)cc1 (stereo unspecified),-19.6,1.4,14.5,0.1,-6.5
CCOCC(=O)Nc1ccc([N+](=O)[O-])cc1C,-2.3,3.0,-2.7,-7.6,0.7
CC(/C=C/c1ccco1)=N\NC(=O)CNc1cccc(C)c1,-3.8,0.4,-18.9,1.7,-0.4
Cc1cccc(NC(=O)c2cccc3c2C(=O)c2ccccc2-3)c1,-13.6,0.8,-8.2,x,-1.0
O=C(c1ccc(-c2ccc(Cl)cc2)o1)N1CCN(c2ccc([N+](=O)[O-])cc2Cl)CC1,-7.3,-0.5,-2.0,x,30.7
CCCCN1C=CC(=C2C(=O)c3ccccc3C2=O)C=C1,-4.1,-1.9,-97.6,-13.3,53.0*
CC(NC(=O)COC(=O)Cc1ccccc1[N+](=O)[O-])c1ccccc1 (stereo unspecified),-7.3,-1.4,1.6,-12.6,60.2*
CCN1c2ccccc2-c2nc3ccccc3n2C1c1cccs1 (stereo unspecified),-19.2,1.7,-11.6,-6.8,95.7*
CCOC(=O)C1CCCN(CCC(=O)Nc2ccccc2)C1 (stereo unspecified),-7.4,-1.6,-14.1,x,-2.6
N#C/C(=C/c1ccc(CNS(=O)(=O)c2ccccc2)o1)C(=O)NCc1ccccc1,-13.4,1.3,0.1,-14.8,4.0
CC#CC[N+](C)(C)CCCCCCCCCCCC,-8.2,-0.5,-31.8,-9.4,100.5*
CCn1c(C)nc2cc(C(=O)N/N=C/c3cccc(OC)c3O)ccc21,7.2,-1.0,-9.4,16.2,93.9*
COc1ccc(C(=O)COc2ccc(C)cc2NC(C)=O)cc1,-1.0,0.8,-16.1,-11.9,x
CCOc1ccc(C(=O)NCCc2ccc3c(c2)OCCO3)cc1,8.6,-0.1,-9.6,-1.3,-5.0
CCN1CCCC1Cn1cnc2c([nH]c3ccc(Cl)cc32)c1=O (stereo unspecified),-6.8,-0.1,x,-6.9,11.0
O=S(=O)(Nc1ccc2c(c1)nc1n2CCN(Cc2ccccc2)C1)c1ccccc1,-13.6,3.7,x,-24.4,98.5*
O=C(CNC(=O)c1ccc2c(c1)OCCO2)N/N=C/c1cccc(Br)c1,-4.3,1.8,-4.5,4.7,8.8
Cc1nc([N+](=O)[O-])c(Br)n1CC(=O)c1cccc([N+](=O)[O-])c1,1.3,0.0,-4.9,2.3,86.2*
CC(C(=O)NCC1CCCCC1)N1CCN(S(=O)(=O)/C=C/c2ccccc2)CC1 (stereo unspecified),-3.8,1.0,-15.2,-1.9,99.3*
CCOC(=O)N1CCN(C(=S)Nc2cccc(C)c2)CC1,17.8,-3.4,-5.8,x,1.4
SMILES,S1P4 antag,S1P4 agonist,Mdm2 ligase inh,S1P3 antagonist,L major viab
CN(C1CCCC1)C1CCN(C(=S)Nc2cc(F)cc(F)c2)CC1,-14.4,-0.5,12.3,-25.3,77.3*
O=C(/C=C/c1ccc(S(=O)(=O)NCc2ccco2)cc1)NCc1ccccc1Cl,4.0,0.1,-14.7,12.8,14.5
CCOC(=O)c1ccc(NC(=O)CSc2nnc(CNC(=O)c3ccccc3F)o2)cc1,-0.2,-1.8,x,x,91.0*
CCCCN(C)C(=O)Cn1c(=O)oc2cc(S(=O)(=O)N3CC(C)CC(C)C3)ccc21 (stereo unspecified),-1.2,1.1,-7.9,10.5,x
COc1cc2c(=O)n(CCC(=O)NCC3CCCO3)c(=O)n(CC(=O)c3ccc(Cl)cc3)c2cc1OC (stereo unspecified),-2.3,0.8,5.2,-22.2,4.9
C=CCn1c(SCC(=O)Nc2ccc3c(c2)OCO3)nnc1-c1ccccc1OC,-11.1,-0.3,-2.0,-2.7,-2.7
N#CCOC(=O)C1CSC2(c3ccc(Br)cc3)CCC(=O)N12 (stereo unspecified),-2.8,0.9,-6.4,-7.9,-5.3
O=C(NC1CCCCCC1)c1ccc(=O)n(Cc2ccccc2)n1,-2.9,0.6,-7.2,-6.9,8.6
COc1ccc(NS(=O)(=O)c2ccc(NC(=O)c3ccc(N(C)S(C)(=O)=O)cc3)cc2)c(OC)c1,-2.7,1.6,-29.5,6.2,54.0*
Cc1ccc2nc(-c3ccc(N4C(=N)SC5CS(=O)(=O)CC54)cc3)sc2c1 (stereo unspecified),-9.8,-1.3,-24.1,-22.1,-1.7
CCN(CC)CCCNc1nc2cc(OC)c(OC)cc2c2nc(-c3ccccc3)nn12,-31.1,0.5,-14.8,x,100.5*
CCn1nnc(NC(=O)c2ccc([N+](=O)[O-])o2)n1,19.9,0.2,-7.1,-1.0,92.5*
COc1ccc(Nc2nc(Nc3ccc(OC)cc3)nc(-n3[nH]c(=O)c(C)c3C)n2)cc1,1.2,-0.4,-5.3,x,100.5*
COc1ccc(C(c2nnnn2CS(=O)(=O)c2ccc(C)cc2)N2CCN(Cc3ccccc3)CC2)cc1 (stereo unspecified),2.7,-0.1,x,x,62.6*
COc1ccc(C(C[N+](=O)[O-])c2c(-c3ccccc3)cc3ccccn23)c(OC)c1 (stereo unspecified),-13.0,0.1,-7.2,x,100.2*
Cc1ccc(NC(=O)CC2C(=O)N(Cc3ccccc3)C(=S)N2NC(=O)c2ccccc2)c(C)c1 (stereo unspecified),-12.6,-0.1,-5.4,-6.2,32.9
CCN(CC)CCNC(=O)CSc1c2c(nc3cc(Cl)ccc13)CCCC2,3.8,-0.7,-15.9,8.6,100.6*
O=C(NC1CCCCC1)C(c1cccnc1)N(C(=O)CCl)c1cccc(Cl)c1 (stereo unspecified),-9.9,2.2,-0.7,-0.5,99.8*
COC(=O)c1ccc(NC(=O)COC(=O)c2cccc3c(=O)c(C)c(-c4ccccc4)oc23)cc1,-18.5,0.8,-16.4,2.5,0.0
O=C(CCSc1ccc(Cl)cc1)NC1CCCCC1,-8.8,0.6,-1.0,x,1.5
O=C(CCC1CCCN(Cc2ccc3c(c2)OCCO3)C1)NCc1ccc(F)c(F)c1 (stereo unspecified),-16.6,1.3,-18.6,-10.8,73.1*
COc1ccc(OCC2CCCN(Cc3nc(CC4CC4)no3)C2)cc1 (stereo unspecified),7.0,0.1,-3.0,1.8,-2.9
COc1ccccc1NS(=O)(=O)c1cccc(C(=O)N/N=C/c2c(C)nn(-c3ccccc3)c2N2CCCC2)c1,-11.5,-0.7,-23.2,13.6,96.2*
CC(=O)Nc1ccc(S(=O)(=O)N(CCCN2CCOCC2)Cc2cccs2)cc1,0.3,1.9,-45.9,-25.0,12.9
CCCCCCn1c(=O)[nH]c2nc3cc(N)ccc3nc2c1=O,15.3,1.1,-9.0,23.4,47.0
CC(=O)c1ccc(N(C(=O)Cc2c[nH]c3ccccc23)C(C(=O)NC2CCCCC2)c2cccs2)cc1 (stereo unspecified),-11.4,-0.8,-4.2,x,6.3
CC(C)c1ccc(NC(=O)COc2nnc(-c3cccs3)c(-c3cccs3)n2)cc1,-55.7,0.6,-5.7,x,82.6*
COc1ccccc1C(=O)NCCc1nc2ccccc2[nH]1,5.3,-0.2,-16.4,-1.6,-5.7
